The results in this text go back to ChEMBL document CHEMBL3272242, “Sulfamylurea hypoglycemic agents. 6. High-potency derivatives” (J Med Chem, 1976).

Active and inactive are the calls of the source. The rule behind the calls is not given here.

The test system of series [1] is Rattus norvegicus. In words: Hypoglycemic activity in 18 to 24 hrs-fasted rat assessed as reduction in blood glucose at 5 mg/kg, ip measured after 1 hr relative to saline-treated control. The series is classed as functional. Also on record: scale not given: the % may be the effect or the level left. To be noted: route intraperitoneal. The essentials: (§1)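 Unanesthetized male Charles River rats (200–250 g), fasted 18–24 h, in groups of five or six. Single ip dose. Tail-vein blood drawn before dosing and 1 h after. Glucose measured by ferricyanide reduction micromethod on an autoanalyzer. Value is the percent fall in blood glucose at 1 h versus a saline-treated control group. Significance levels are p < 0.05, 0.01 and 0.001.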

In series [2] the test system is Rattus norvegicus. Briefly: Hypoglycemic activity in 18 to 24 hrs-fasted rat assessed as reduction in blood glucose at 1 mg/kg, ip measured after 1 hr relative to saline-treated control. Also on record: scale not given: the % may be the effect or the level left. To be noted: route intraperitoneal. Type of series: functional. The essentials: as §1
Series [3] concerns Rattus norvegicus. In words: Hypoglycemic activity in 18 to 24 hrs-fasted rat assessed as reduction in blood glucose at 25 mg/kg, ip measured after 1 hr relative to saline-treated control. The series is classed as functional. Also on record: scale not given: the % may be the effect or the level left. As to conditions: route intraperitoneal. In short, it runs like this:
as §1

In series [4] the test system is Rattus norvegicus. Briefly: Hypoglycemic activity in 18 to 24 hrs-fasted rat assessed as reduction in blood glucose at 15 mg/kg, ip measured after 1 hr relative to saline-treated control. The series is classed as functional. Also on record: scale not given: the % may be the effect or the level left. As to conditions: route intraperitoneal. The essentials:
as §1

Series [5] has as its system Rattus norvegicus. In words: Hypoglycemic activity in 18 to 24 hrs-fasted rat assessed as reduction in blood glucose at 0.5 mg/kg, ip measured after 1 hr relative to saline-treated control. The series is classed as functional, organism-based. Also on record: dose 0.5 mg/kg. In short, it runs like this:
as §1

Series [6] deals with Rattus norvegicus. Briefly: Hypoglycemic activity in 18 to 24 hrs-fasted rat assessed as reduction in blood glucose at 100 mg/kg, ip measured after 1 hr relative to saline-treated control. Type of series: functional. Also on record: scale not given: the % may be the effect or the level left. To be noted: route intraperitoneal. In short, it runs like this:
as §1

The species entered for a further series is Homo sapiens. In words: Toxicity in maturity-onset diabetic patient. As to conditions: in vivo. Type of series: organism-based.
The test system of series [7] is Rattus norvegicus. Briefly: Hypoglycemic activity in 18 to 24 hrs-fasted rat assessed as reduction in blood glucose at 50 mg/kg, ip measured after 1 hr relative to saline-treated control. As to conditions: route intraperitoneal. The series is classed as functional. Also on record: scale not given: the % may be the effect or the level left. In short, it runs like this: as §1

For the compound `COc1ccc(Cl)cc1C(=O)NCCC1CCN(S(=O)(=O)NC(=O)NC2CCCCC2)CC1`, the values for the Activity in the series with Rattus norvegicus [1] and in the series on Rattus norvegicus [2] were 25% and 39%, respectively.
For `CCCNC(=O)NS(=O)(=O)N1CCC(CCNC(=O)c2cc(Cl)ccc2OC)CC1`, the Activity with Rattus norvegicus [1] was 11%; in the series on Rattus norvegicus [3], 41%; in the series with Rattus norvegicus [2], 24%.
For `COc1ncccc1C(=O)NCCC1CCN(S(=O)(=O)NC(=O)NC2CCCCC2)CC1`, the Activity with Rattus norvegicus [1] was 33%; in the series with Rattus norvegicus [2], 22%; in the series on Rattus norvegicus [4], 35%.
On to `O=C(NC1CCCCC1)NS(=O)(=O)N1CCC(CCNC(=O)c2cccc3cccnc23)CC1`, for which the results for the Activity in the series with Rattus norvegicus [1] and with Rattus norvegicus [2] were 37% and 29%, respectively.
`O.O=C(NC1CCCCC1)NS(=O)(=O)N1CCC(CCNC(=O)c2cc(Cl)cc3cccnc23)CC1`: the Activity with Rattus norvegicus [1] is reported as 52%; in the series on Rattus norvegicus [2], 17%. In the series on Rattus norvegicus [5], the result was inactive.
Regarding `COc1ncccc1C(=O)NCCC1CCN(S(=O)(=O)NC(=O)NC23CC4CC(CC(C4)C2)C3)CC1`, the Activity in the series with Rattus norvegicus [1] stood at 25%; with Rattus norvegicus [2] it was 12%.
In the case of `O=C(NC1CCCCC1)NS(=O)(=O)N1CCCCC1`, the Activity in the series on Rattus norvegicus [4] was found to be 19%; in the series on Rattus norvegicus [6], 34%.
Consider `COc1ccc(Cl)cc1C(=O)NCCC1CCN(S(=O)(=O)NC(=O)NC[C@@H]2C[C@@H]3C=C[C@@H]2C3)CC1` (relative stereo), for which the Activity in the series with Rattus norvegicus [1] stood at 37%; in the series with Rattus norvegicus [2], 27%.
For the compound `O=C(NC[C@@H]1C[C@@H]2C=C[C@@H]1C2)NS(=O)(=O)N1CCC(CCNC(=O)c2cc(Cl)ccn2)CC1` (relative stereo), the values for the Activity in the series on Rattus norvegicus [1], in the series with Rattus norvegicus [2] and with Rattus norvegicus [4] were 32%, 16% and 46%, respectively.
Regarding `COc1ncc(Cl)cc1C(=O)NCCC1CCN(S(=O)(=O)NC(=O)NC[C@@H]2C[C@@H]3C=C[C@@H]2C3)CC1.O` (relative stereo), the Activity with Rattus norvegicus [2] amounted to 20%. The result in the series with Rattus norvegicus [5] was inactive.
Turning to `Cn1cccc(C(=O)NCCC2CCN(S(=O)(=O)NC(=O)NC[C@@H]3C[C@@H]4C=C[C@@H]3C4)CC2)c1=O` (relative stereo), the Activity with Rattus norvegicus [2] is given as 19%; in the series on Rattus norvegicus [4] it was 40%.
For the compound `O.O=C(NC[C@@H]1C[C@@H]2C=C[C@@H]1C2)NS(=O)(=O)N1CCC(CCNC(=O)c2nc3ccccc3s2)CC1` (relative stereo), the values for the Activity in the series on Rattus norvegicus [1], in the series on Rattus norvegicus [2] and in the series on Rattus norvegicus [4] were 24%, 14% and 34%, respectively.
Turning to `O.O=C(NC[C@@H]1C[C@@H]2C=C[C@@H]1C2)NS(=O)(=O)N1CCC(CCNC(=O)c2cccc3cccnc23)CC1` (relative stereo), the Activity came out at 34% with Rattus norvegicus [1] and 32% with Rattus norvegicus [2].
As for `O.O=C(NC[C@@H]1C[C@@H]2C=C[C@@H]1C2)NS(=O)(=O)N1CCC(CCNC(=O)c2cc(Cl)cc3cccnc23)CC1` (relative stereo), the Activity is 35% with Rattus norvegicus [1] and 16% with Rattus norvegicus [2]. Besides, the outcome with Rattus norvegicus [5] was inactive.
`COc1ncccc1C(=O)NCCC1CCN(S(=O)(=O)NC(=O)NC[C@@H]2C[C@@H]3C=C[C@@H]2C3)CC1` (relative stereo): the Activity with Rattus norvegicus [1] is recorded as 32%; with Rattus norvegicus [2], 25%; in the series filed under Homo sapiens, “Non-toxic”.
Regarding `Cn1cc(C(=O)NCCC2CCN(S(=O)(=O)NC(=O)NC[C@@H]3C[C@@H]4C=C[C@@H]3C4)CC2)c(=O)n(C)c1=O` (relative stereo), the Activity in the series with Rattus norvegicus [1] was 23%; in the series on Rattus norvegicus [2], 12%; with Rattus norvegicus [4], 32%.
Consider `CCCNC(=O)NS(=O)(=O)c1ccc(Cl)cc1` [CHLORPROPAMIDE], for which the figures for the Activity in the series with Rattus norvegicus [1], in the series on Rattus norvegicus [7] and in the series with Rattus norvegicus [4] were 10%, 46% and 18%, respectively.
